{"source": "ChEMBL document CHEMBL1938298", "about": "“Synthesis and characterization of [¹²⁵I]2-iodo N-[(S)-{(S)-1-methylpiperidin-2-yl}(phenyl)methyl]3-trifluoromethyl-benzamide as novel imaging probe for glycine transporter 1” (Bioorg Med Chem, 2011)", "key": {"[1]": {"target": "T1, Sodium- and chloride-dependent glycine transporter 1 (Homo sapiens, UniProt P48067)", "T1 sequence (P48067 whole entry)": "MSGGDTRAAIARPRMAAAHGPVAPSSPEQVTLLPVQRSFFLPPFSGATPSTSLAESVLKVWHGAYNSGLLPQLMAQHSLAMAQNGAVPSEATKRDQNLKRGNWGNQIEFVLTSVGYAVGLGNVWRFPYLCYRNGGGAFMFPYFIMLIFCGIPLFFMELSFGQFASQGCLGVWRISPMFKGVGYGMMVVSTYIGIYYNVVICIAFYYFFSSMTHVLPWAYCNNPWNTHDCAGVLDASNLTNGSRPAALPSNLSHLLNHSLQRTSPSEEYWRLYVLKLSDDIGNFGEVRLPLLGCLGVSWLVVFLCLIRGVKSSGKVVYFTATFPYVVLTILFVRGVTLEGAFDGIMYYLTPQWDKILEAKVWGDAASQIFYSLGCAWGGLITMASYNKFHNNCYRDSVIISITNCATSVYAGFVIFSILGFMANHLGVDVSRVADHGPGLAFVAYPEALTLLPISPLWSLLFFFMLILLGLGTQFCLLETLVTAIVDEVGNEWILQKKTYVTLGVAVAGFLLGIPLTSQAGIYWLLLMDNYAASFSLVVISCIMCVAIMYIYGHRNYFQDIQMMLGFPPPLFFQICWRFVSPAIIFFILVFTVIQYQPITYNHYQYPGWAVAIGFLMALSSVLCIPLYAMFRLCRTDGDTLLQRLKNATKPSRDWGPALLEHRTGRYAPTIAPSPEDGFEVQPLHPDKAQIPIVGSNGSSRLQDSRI", "assay": "Inhibition of GlyT1 in human JAR cells assessed as inhibition of [3H]glycine uptake preincubated for 1 mins measured after 2 hrs by liquid scintillation counting", "assay_type": "cell-based", "outline": "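[3H]glycine (final 10 µM) was added for 2 h at room temperature; nonspecific uptake was defined with 10 mM glycine. Cells were lysed in NaOH and counted by liquid scintillation. IC50 values are from at least three measurements, mean ± SEM.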"}, "[2]": {"target": "T1, Sodium- and chloride-dependent glycine transporter 1", "assay": "Inhibition of human GlyT1 expressed in CHO cells assessed as inhibition of [3H]glycine uptake preincubated for 1 mins measured after 2 hrs by liquid scintillation counting", "assay_type": "cell-based"}}}
{"smiles": "O=C(N[C@@H](c1ccccc1)[C@@H]1CCCCN1)c1cccc(C(F)(F)F)c1I", "values": [{"measurement": "IC50", "setting": "[1]", "value": 43, "unit": "nM"}]}
{"smiles": "O=C(N[C@@H](c1ccccc1)[C@@H]1CCCCN1)c1cccc(C(F)(F)F)c1Cl", "values": [{"measurement": "IC50", "setting": "[2]", "value": 314, "unit": "nM"}, {"measurement": "IC50", "setting": "[1]", "value": 80.1, "unit": "nM"}]}
